Screening data: PubChem, several laboratories
Compounds with a hit are over-represented: about 1.9% of the library has one in this group of screens.
TLR9-MyD88 block – blocks human TLR9 binding to MyD88; inhibition, % at 4.98 µM; AID 504734; Q9NR96+Q99836; CHO BLA complementation TLR9-MyD88, CCF4 FRET ratio; actives 0.21% (n = 340,000);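 active means inhibition above the mean over all tested compounds plus 3 SD, cut at about 21% in these data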
TLR4-MyD88 BLA – inhibitors of human TLR4-MyD88 binding; inhibition, % at 8.4 µM; HeLa CL3-4 TLR4/MyD88 BLA complementation, FRET ratio; AID 861; O00206+Q99836; actives 0.18% (n = 200,000); in the data active means inhibition above about 25%
NTR1 agonist – activates human neurotensin receptor 1; P30989; NTR1-U2OS beta-arrestin-GFP spot imaging, agonist mode; activation, % at 20 µM; actives 0.17% (n = 330,000); AID 493036;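 active means activation at or above 40% of the spot to cytoplasm intensity ratio, with at least 20 cells analyzed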
MC4R antag cAMP – blocks human MC4R cAMP signaling; actives 0.48% (n = 360,000); AID 540295; MC4R-expressing cells, MTII-stimulated cAMP, LANCE TR-FRET; P32245; inhibition, % at 6.5 µM;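 active means inhibition above its plate's cutoff, the mean of tested wells on that plate plus 3 SD, cut at about 29% in these data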
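Material: human MC4R-expressing U2OS cells. Probe or stimulus: Melanotan II challenge. Dosing: 6.5 µM single dose. Times: 30-min compound, 1-h challenge, 1-h detection, room temperature. Technique: TR-FRET with Eu-cAMP and labeled anti-cAMP, 671 nm. Replication: singlicate.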
NOD2 RIPK2 PPI – blocks binding of human NOD2 to RIPK2; O43353; CHO BLA complementation NOD2-RIPK2, CCF4 ratio; inhibition, % at 4.98 µM; actives 0.38% (n = 360,000); AID 624267; in the data active means inhibition above about 21%
Target sequence (O43353 whole entry, looked up): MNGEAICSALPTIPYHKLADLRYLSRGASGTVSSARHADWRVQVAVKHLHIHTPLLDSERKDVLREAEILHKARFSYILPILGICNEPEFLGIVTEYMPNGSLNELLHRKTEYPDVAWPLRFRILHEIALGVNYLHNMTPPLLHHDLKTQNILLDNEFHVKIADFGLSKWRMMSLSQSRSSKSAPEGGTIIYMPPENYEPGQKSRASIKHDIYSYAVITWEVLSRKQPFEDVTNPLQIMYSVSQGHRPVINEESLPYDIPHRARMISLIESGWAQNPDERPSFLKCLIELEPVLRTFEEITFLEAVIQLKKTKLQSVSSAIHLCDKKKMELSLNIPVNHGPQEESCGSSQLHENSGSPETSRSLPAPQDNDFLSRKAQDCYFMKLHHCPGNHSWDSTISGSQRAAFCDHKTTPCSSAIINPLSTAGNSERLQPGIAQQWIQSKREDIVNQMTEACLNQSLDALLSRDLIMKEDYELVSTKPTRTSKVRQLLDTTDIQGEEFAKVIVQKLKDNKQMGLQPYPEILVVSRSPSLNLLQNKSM
MC4R ag barr – agonists of human melanocortin 4 receptor (MC4R) beta-arrestin. P32245. actives 0.98% (n = 360,000). U2OS MC4R beta-arrestin complementation, luminescence; percent of melanotan II response, DMSO zero. activation, % at 8.9 µM;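 active means activation above a per-plate cutoff, the mean activation of sample wells on that plate plus 3 SD, cut at about 8% in these data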
NOD2-RIPK2 conf – confirmation of human NOD2-RIPK2 interaction inhibitors | shares compounds with NOD2 RIPK2 PPI | CHO cells, NOD2-RIPK2 BLA complementation, CCF4 FRET | inhibition, % at 4.98 µM | actives 70% (n = 1,200) | AID 624370;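 active means mean inhibition across replicates above a set limit taken from the earlier primary screen, cut at about 21% in these data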
BLA counter – NOD2-RIPK2 counterscreen BLA reporter activity | actives 57% (n = 1,200) | shares compounds with NOD2 RIPK2 PPI | inhibition, % at 4.98 µM | CHO BLA reporter, CCF4 FRET ratio;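 active means mean inhibition above the low-control mean inhibition plus three low-control SD, cut at about 11% in these data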
A number is an active result; 0 = inactive; - = no result shown.

SMILES	TLR9-MyD88 block	TLR4-MyD88 BLA	NTR1 agonist	MC4R antag cAMP	NOD2 RIPK2 PPI	MC4R ag barr	NOD2-RIPK2 conf	BLA counter
COc1nn(-c2ccccc2)c(=O)c(Cl)c1Cl	0	-	0	0	26.9	0	26.7	0
COc1ccc2c(c1OC)c(=O)n1c3ccc(OC(C)C(=O)NCCCN4CCOCC4)cc3c3ccnc2c31 (stereo not drawn)	0	-	0	0	21	0	0	0
COc1cc(OC)c(OC)cc1/C=C/C(=O)c1ccc(NS(=O)(=O)c2ccc(C)cc2)cc1	0	0	0	0	34	0	34	40
COc1ccc(/C=C/C(=O)Nc2ccc(OC)nc2)cc1	0	0	0	0	0	0	-	-
CCOc1ccc2nc3ccc4[nH]onc4c3c2c1	0	33.8	0	0	33.7	0	28.1	37.4
Cc1cccc(C)c1NC(=O)C1(C)CN(S(C)(=O)=O)CC(=O)N1CCCn1ccnc1 (stereo not drawn)	-	-	-	-	0	-	-	-
O=c1sc(/C=N/Nc2ccccc2)c(Cl)n1Cc1ccccc1	0	0	0	0	29	0	0	0
CC(=O)Oc1ccccc1C(=O)C=Cc1cccc([N+](=O)[O-])c1	0	-	-	0	60	0	71	0
CCOC(=O)COc1cnc2ccccc2n1	0	0	0	0	0	0	-	-
CCc1nc2ccc(C(=O)N3CCN(C(=O)c4ccco4)CC3)cn2c1N(C)C(=O)COc1ccccc1	-	-	-	0	0	0	-	-
CCOCCn1cnc2sc(C(=O)NCCCN3CCOCC3)c(C)c2c1=O	0	-	0	0	0	0	-	-
CC(C)(C)NC(=O)C(C1CC1)n1c(=O)c(-c2cc3ccccc3[nH]2)nc2ccccc21 (stereo not drawn)	-	-	-	-	42	-	39	62
CC(=O)Nc1cc(-c2cccc(C(=O)N(C)C)c2)cn2c(-c3cccc(C(=O)N(C)C)c3)cnc12	-	-	-	0	0	0	-	-
CCOC(=O)c1sc2nc(-c3ccccc3)ccc2c1N	0	0	0	0	23.0	0	48.2	58.7
Cc1ccc(S(=O)(=O)N2CCOCC2)cc1C(=O)Nc1ccc(S(=O)(=O)Nc2nccs2)cc1	0	0	0	0	0	0	-	-
Cc1ccc(C2C=C(c3ccccc3)Nc3nc(N4C(=O)CCC4=O)nn32)cc1 (stereo not drawn)	-	0	0	0	45	0	33	35
CCN(CC)CCN(C(=O)/C=C/c1cccs1)c1nc2ccc(C)cc2s1	0	-	0	0	0	0	-	-
COc1ccc(Cl)cc1NC(=O)c1cccc([N+](=O)[O-])c1O	0	-	-	0	0	0	-	-
COC(=O)c1cc(OC)c(OC)cc1N	0	0	0	0	0	0	-	-
CCOC(=O)c1c(C)nc2ccc(Cl)cc2c1-c1ccccc1	0	0	0	0	0	0	-	-
O=C1C(=NO)C(c2ccccc2)Oc2ccccc21 (stereo not drawn)	0	-	-	0	27.9	0	0	27.2
CCOc1cc(/C=C2\COc3ccccc3C2=O)cc(Br)c1OCC(=O)N(C)C	0	-	0	0	26	0	28	0
CC1(C)Cc2c(sc3nc(-c4cc5ccccc5o4)n(N)c(=O)c23)CO1	0	0	0	0	23	0	0	0
O=C(NCc1ccccc1)C(c1ccc(-c2ccccc2)cc1)n1c(=O)c(-c2cc3ccccc3[nH]2)nc2ccccc21 (stereo not drawn)	-	-	-	-	23	-	42	66
Cc1cccc(C)c1NC(=O)C(C1CC1)n1c(=O)c(-c2cc3ccccc3[nH]2)nc2ccccc21 (stereo not drawn)	-	-	-	-	47	-	42	67
COc1ccc(OC)c(NC(=O)CCNS(=O)(=O)c2ccc3c(c2)CC(C)N3C(C)=O)c1 (stereo not drawn)	0	-	-	0	0	0	-	-
CSc1nnc(-c2ccc(NC(=O)CCc3ccccc3)cc2)n1C	0	0	0	0	0	0	-	-
